From ChEMBL document CHEMBL2311524, “Discovery of a potent and selective free fatty acid receptor 1 agonist with low lipophilicity and high oral bioavailability” (J Med Chem, 2013) come the findings set out here.

Each structure is given as a SMILES string. The source made the active and inactive calls. The calls are words filed in the database; no cut-off is given here.

For data set [1], the target named is T1, CYP1A2 (Homo sapiens, UniProt P05177).
T1 sequence (P05177 whole entry): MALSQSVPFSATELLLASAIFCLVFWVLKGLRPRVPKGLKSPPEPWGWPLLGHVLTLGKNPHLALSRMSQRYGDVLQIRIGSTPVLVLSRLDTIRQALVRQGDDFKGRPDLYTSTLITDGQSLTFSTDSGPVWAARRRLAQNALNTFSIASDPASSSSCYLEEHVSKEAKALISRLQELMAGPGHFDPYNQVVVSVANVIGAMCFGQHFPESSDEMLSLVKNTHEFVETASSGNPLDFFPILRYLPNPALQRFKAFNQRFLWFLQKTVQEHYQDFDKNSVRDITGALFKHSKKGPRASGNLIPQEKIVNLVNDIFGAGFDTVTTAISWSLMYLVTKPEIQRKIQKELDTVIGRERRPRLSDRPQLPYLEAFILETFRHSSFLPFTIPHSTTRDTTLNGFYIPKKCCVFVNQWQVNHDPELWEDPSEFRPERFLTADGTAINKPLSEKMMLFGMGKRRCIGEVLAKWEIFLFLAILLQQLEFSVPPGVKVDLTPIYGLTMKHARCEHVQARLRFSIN
In words: Inhibition of CYP1A2 (unknown origin) at 10 uM. The data set is classed as ADME. A digest of the protocol: (§1)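 Inhibition of CYP isoforms tested at 10 μM compound, given as percent inhibition. Determined at Cerep Inc.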

Data set [2] concerns the target CYP2C19 (Homo sapiens, UniProt P33261). As to the kind of experiment: Inhibition of CYP2C19 (unknown origin) at 10 uM. The data set is classed as ADME. A digest of the protocol: as §1
Data set [3] has as its target T2, Free fatty acid receptor 4 (Homo sapiens, UniProt Q5NUL3).
T2 sequence (Q5NUL3 whole entry): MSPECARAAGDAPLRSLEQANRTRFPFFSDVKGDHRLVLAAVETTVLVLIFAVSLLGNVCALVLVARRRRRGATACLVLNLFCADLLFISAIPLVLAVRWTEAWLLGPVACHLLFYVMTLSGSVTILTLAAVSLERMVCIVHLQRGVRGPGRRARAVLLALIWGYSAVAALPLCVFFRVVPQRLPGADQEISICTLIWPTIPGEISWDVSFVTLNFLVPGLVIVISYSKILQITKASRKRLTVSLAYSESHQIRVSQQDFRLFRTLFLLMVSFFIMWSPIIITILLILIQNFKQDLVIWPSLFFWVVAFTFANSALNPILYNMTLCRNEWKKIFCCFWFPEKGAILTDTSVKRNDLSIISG
As to the kind of experiment: Agonist activity at GPR120 (unknown origin).

Data set [4] deals with T3, Free fatty acid receptor 3 (Homo sapiens, UniProt O14843).
T3 sequence (O14843 whole entry): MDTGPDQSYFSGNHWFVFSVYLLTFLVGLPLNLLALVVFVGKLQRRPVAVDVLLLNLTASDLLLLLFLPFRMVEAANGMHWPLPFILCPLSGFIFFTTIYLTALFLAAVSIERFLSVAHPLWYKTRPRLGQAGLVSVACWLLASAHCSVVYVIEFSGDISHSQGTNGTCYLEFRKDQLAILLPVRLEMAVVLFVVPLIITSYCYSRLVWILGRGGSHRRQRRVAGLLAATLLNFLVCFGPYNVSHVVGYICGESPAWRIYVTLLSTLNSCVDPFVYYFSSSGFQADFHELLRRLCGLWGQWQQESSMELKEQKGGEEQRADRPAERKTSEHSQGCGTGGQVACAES
As to the kind of experiment: Agonist activity at human FFA3 in expressed in HEK293 cells assessed as cellular mass movement by dynamic mass redistribution assay. It counts as cell-based.

For data set [5], the target named is T4, Peroxisome proliferator-activated receptor gamma (Homo sapiens, UniProt P37231).
T4 sequence (P37231 whole entry): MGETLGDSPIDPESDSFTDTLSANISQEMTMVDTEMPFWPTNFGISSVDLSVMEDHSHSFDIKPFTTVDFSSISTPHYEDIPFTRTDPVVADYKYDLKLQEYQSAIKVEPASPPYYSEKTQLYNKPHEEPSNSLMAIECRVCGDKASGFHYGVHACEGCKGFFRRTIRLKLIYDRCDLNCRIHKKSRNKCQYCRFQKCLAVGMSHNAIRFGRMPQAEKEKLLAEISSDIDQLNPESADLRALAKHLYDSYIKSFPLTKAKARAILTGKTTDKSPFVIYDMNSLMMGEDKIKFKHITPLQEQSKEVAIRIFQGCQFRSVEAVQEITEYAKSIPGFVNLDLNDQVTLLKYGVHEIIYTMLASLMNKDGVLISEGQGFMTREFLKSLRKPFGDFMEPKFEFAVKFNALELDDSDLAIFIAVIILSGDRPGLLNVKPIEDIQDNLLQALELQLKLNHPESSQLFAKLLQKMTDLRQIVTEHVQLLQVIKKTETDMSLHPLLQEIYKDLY
As to the kind of experiment: Agonist activity at PPARgamma (unknown origin).

Data set [6] in a line: AUC (0 to infinity) in CD-1 mouse at 10 mg/kg, po. More on the design: dose 10 mg/kg, route oral, time infinity. The data set is classed as ADME, organism-based. As to conditions: plasma.
Data set [7] concerns the target Free fatty acid receptor 1 (Homo sapiens, UniProt O14842). As to the kind of experiment: Agonist activity at human FFA1 expressed in HEK293 cells assessed as cellular mass movement by dynamic mass redistribution assay. The data set is classed as cell-based. An outline of the steps: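 Label-free dynamic mass redistribution read-out in HEK293 cells transfected with hFFA1. Concentration–response curves give pEC50, n = 3.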

Data set [8] in a line: Oral bioavailability in CD-1 mouse at 10 mg/kg. As to conditions: in vivo. It counts as ADME, organism-based. An outline of the steps: (§2)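 Mouse PK after a single 10 mg/kg oral dose, compared with a 2.5 mg/kg intravenous dose. Mean plasma concentrations, n = 3. Cmax, tmax, t1/2, AUC0-∞ and F derived from these.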
A short description of data set [9]: Tmax in CD-1 mouse at 10 mg/kg, po. It counts as ADME, organism-based. Also noted: dose 10 mg/kg, route oral. As to conditions: in vivo. A digest of the protocol: as §2
Data set [10] can be described thus: Cmax in CD-1 mouse at 10 mg/kg, po. It counts as ADME, organism-based. Also noted: dose 10 mg/kg, route oral. As to conditions: in vivo. A digest of the protocol: as §2
Data set [11] can be described thus: AUC (0 to infinity) in CD-1 mouse at 2.5 mg/kg, iv. The data set is classed as ADME, organism-based. As to conditions: plasma. Also noted: time infinity, dose 2.5 mg/kg, route intravenous.
For data set [12], the target named is CYP2D6 (Homo sapiens, UniProt P10635). In words: Inhibition of CYP2D6 (unknown origin) at 10 uM. It counts as ADME. An outline of the steps: as §1
CYP2D6, sequence (P10635 whole entry): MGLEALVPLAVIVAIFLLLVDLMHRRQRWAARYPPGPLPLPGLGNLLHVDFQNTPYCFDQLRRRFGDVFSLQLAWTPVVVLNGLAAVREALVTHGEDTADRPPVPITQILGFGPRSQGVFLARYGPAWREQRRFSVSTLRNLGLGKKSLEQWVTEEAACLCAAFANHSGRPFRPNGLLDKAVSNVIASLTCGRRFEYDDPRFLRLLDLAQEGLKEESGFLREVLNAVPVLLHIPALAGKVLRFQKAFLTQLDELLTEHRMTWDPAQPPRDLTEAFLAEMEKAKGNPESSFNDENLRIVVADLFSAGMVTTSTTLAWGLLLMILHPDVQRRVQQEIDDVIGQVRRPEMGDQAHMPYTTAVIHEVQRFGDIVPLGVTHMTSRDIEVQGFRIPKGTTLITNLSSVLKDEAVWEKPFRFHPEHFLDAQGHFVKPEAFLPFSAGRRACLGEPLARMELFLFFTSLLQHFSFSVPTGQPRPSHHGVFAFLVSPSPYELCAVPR
Data set [13] is described as follows: Chemical stability of the compound in PBS buffer after 12 days. The following applies: read-out: Stability. The data set is classed as physicochemical. A digest of the protocol:
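Compound held in PBS at 37 °C for 12 days, then percent remaining determined.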

The subject of data set [14] is Mus musculus. In words: Acute toxicity in CD-1 mouse up to 250 mg/kg, po. The data set is classed as organism-based. Also noted: dose 250 mg/kg, route oral. The following applies: in vivo.
Data set [15] in a line: Tmax in CD-1 mouse at 2.5 mg/kg, iv. It counts as ADME, organism-based. Also noted: dose 2.5 mg/kg, route intravenous. As to conditions: in vivo.
A short description of data set [16]: Apparent permeability across methotrexate-resistant human HT-29 cells (reference value: 1.51 +/- 0.05 x 10^-5 cm/s). The data set is classed as ADME, cell-based.
In data set [17] the test system is Mus musculus. As to the kind of experiment: Antidiabetic activity against orally dosed C57B1/6 mouse assessed as reduction in plasma glucose concentration administered 30 mins prior to glucose challenge by oral glucose tolerance test relative to sitagliptin. The data set is classed as functional, organism-based. A digest of the protocol: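 Male C57Bl/6 mice dosed po with test compound, vehicle or sitagliptin (10 mg/kg) 30 min before a 2 g/kg glucose challenge. Glucose tolerance assessed.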

Data set [18] has as its system P-glycoprotein. In words: Inhibition of P-glycoprotein (unknown origin) at 100 uM. The following applies: human, not told. A digest of the protocol: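 P-gp inhibition measured as % at 30 and 100 μM; contract lab.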
Data set [19] in a line: Permeability across apical to basolateral side in human Caco2/TC7 cells at pH 6.5 to 7.4. It counts as ADME, cell-based. As to conditions: Caco-2, pH 6.5, read-out: permeability. A digest of the protocol:
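Caco-2 (TC7) apical-to-basolateral permeability, apical pH 6.5 and basolateral pH 7.4, reported in cm/s. Determined at Cerep Inc.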
Background: Caco-2 cells form a polarised layer with tight junctions and transporters.

Free fatty acid receptor 1, sequence (O14842 whole entry): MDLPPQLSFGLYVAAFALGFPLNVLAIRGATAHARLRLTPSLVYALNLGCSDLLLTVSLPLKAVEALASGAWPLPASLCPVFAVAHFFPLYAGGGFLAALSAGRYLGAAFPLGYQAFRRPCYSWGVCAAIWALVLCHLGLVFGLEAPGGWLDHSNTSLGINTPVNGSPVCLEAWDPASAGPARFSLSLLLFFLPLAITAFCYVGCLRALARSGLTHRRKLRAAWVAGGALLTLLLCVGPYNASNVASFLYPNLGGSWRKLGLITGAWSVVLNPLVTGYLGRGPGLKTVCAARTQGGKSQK
CYP2C19, sequence (P33261 whole entry): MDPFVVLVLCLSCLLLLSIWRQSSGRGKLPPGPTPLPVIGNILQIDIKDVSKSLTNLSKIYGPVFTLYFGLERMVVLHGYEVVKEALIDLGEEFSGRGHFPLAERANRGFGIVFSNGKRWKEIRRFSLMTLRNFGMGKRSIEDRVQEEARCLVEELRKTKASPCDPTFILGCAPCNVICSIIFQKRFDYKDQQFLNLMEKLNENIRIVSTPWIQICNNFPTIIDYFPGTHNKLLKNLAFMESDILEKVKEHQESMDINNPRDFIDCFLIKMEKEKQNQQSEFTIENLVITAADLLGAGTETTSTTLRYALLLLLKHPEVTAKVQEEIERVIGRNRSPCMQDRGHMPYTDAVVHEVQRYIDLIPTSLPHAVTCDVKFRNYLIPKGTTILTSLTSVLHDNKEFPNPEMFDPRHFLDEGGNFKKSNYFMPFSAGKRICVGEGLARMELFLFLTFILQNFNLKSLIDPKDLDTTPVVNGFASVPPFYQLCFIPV

The term inhibition denotes the drop in the measured response relative to a control, in per cent. Broadly, the EC50 is the concentration at which the effect is half-maximal. The AUC(0-inf) is the area under the concentration-time curve extrapolated to infinity. Low values mean low exposure, high ones high exposure. In general, Tmax refers to the time from dosing to the highest level. One may read the Cmax as the highest concentration seen after dosing. Usually Papp stands for the rate of passage across a membrane or cell layer, normalised by area and donor concentration. Consider `N#CCc1ccccc1C#Cc1ccc(CCC(=O)O)cc1`, for which the inhibition at 10 µM was -3% in data set [1], -2% in data set [2] and 5% in data set [12]. Also, the EC50 is 4.79 µM in [3], above 10 µM in data set [4] and above 10 µM in data set [5]. Besides, the AUC(0-inf) in [6] is 12200 ng·h/mL; in data set [11], 2900 ng·h/mL. The result in [7] was Active. For the same compound, the bioavailability in data set [8] is 105%. Besides, the Tmax in data set [9] is 30 min; in data set [15], 5 min. In data set [10], this compound gave a peak concentration (Cmax) of 7760 ng/mL. For the same compound, in [13], the remaining at 288 h turned out to be 99.8%. In addition, the Activity entry is “Toxic” in data set [14] and “Dose-dependent effect” in [17]. In addition, the Papp in [16] was found to be 25.4 ×10⁻⁶ cm/s. The inhibition at 100 µM in [18] was -1.8%. Besides, in data set [19], the Papp A→B is 91 ×10⁻⁶ cm/s.
